From ChEMBL document CHEMBL2086239, “Synthesis and biological evaluation of combretastatin-amidobenzothiazole conjugates as potential anticancer agents” (Eur J Med Chem, 2012)
pIC50: −log10 of the molar value. Activity calls are given as the source filed them. The rule behind the calls is not given here.

Columns and labels:
SR = assay: Growth inhibition of human SR cells after 48 hrs by SRB assay; assay type: functional
In short: (§1)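 NCI 60-cell-line panel, five-dose testing after preliminary screen; sulforhodamine B protein assay in DMEM with 10% FBS, 37 °C, 5% CO2, 100% humidity. Cells seeded and incubated 24 h before compound addition, then exposed 48 h. Absorbance read at 560 nm; growth percentage relative to control wells; GI50 taken as concentration giving 50% growth inhibition.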

NCI/ADR-RES = assay: Growth inhibition of human NCI/ADR-RES cells after 48 hrs by SRB assay; assay type: functional
In short: (§2)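 NCI 60-cell-line screen: after preliminary screening, tested at five dose concentrations on 59 human tumour lines covering leukemia, lung, colon, CNS, melanoma, ovarian, renal, prostate and breast.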

MDA-MB-435 = assay: Growth inhibition of human MDA-MB-435 cells after 48 hrs by SRB assay; assay type: functional; conditions: MDA-MB-435, 48 h; in short: as §2
BT-549 = assay: Growth inhibition of human BT549 cells after 48 hrs by SRB assay; assay type: functional; conditions: BT-549, 48 h; in short: as §2
IMR-32 = assay: Cytotoxicity against human IMR32 cells after 48 hrs assessed as inhibition of cell growth at 10 uM after 48 hrs by SRB assay relative to control; assay type: functional; conditions: IMR-32, 48 h, read-out: GI
In short: (§3)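 SRB protein assay in DMEM with 10% FBS at 37 °C, 5% CO2, 100% relative humidity. Cells seeded in 96-well plates, incubated 24 h, then exposed to drug at 10 µM for 48 h and processed per standard protocol. Absorbance read at 560 nm; growth percentage calculated for test wells relative to control wells.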

SK-MEL-5 = assay: Growth inhibition of human SK-MEL-5 cells after 48 hrs by SRB assay; assay type: functional; conditions: SK-MEL-5, 48 h; in short: as §1
SK-MEL-2 = assay: Growth inhibition of human SK-MEL-2 cells after 48 hrs by SRB assay; assay type: functional; conditions: SK-MEL-2, 48 h; in short: as §1
HCT-15 = assay: Growth inhibition of human HCT15 cells after 48 hrs by SRB assay; assay type: functional; conditions: HCT-15, 48 h; in short: as §2
PC-3 = assay: Growth inhibition of human PC3 cells after 48 hrs by SRB assay; assay type: functional; conditions: PC-3, 48 h; in short: as §2
MCF7 [1] = assay: Cytotoxicity against human MCF7 cells at 4 uM after 24 hrs by MTT assay; assay type: functional, cell-based
In short: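 MCF-7 cells grown in DMEM with 10% fetal calf serum, penicillin and streptomycin at 37 °C, 5% CO2. Seeded at 10,000 cells/well, incubated overnight, then treated 24 h at 4 µM. Medium replaced with fresh medium plus MTT dye, incubated 2 h at 37 °C. Absorbance read at 570 nm; O.D. taken as viability versus untreated control.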

COLO 205 = assay: Cytotoxicity against human COLO205 cells after 48 hrs assessed as inhibition of cell growth at 10 uM after 48 hrs by SRB assay relative to control; assay type: functional; conditions: COLO 205, 48 h, read-out: GI; in short: as §3
SF-268 = assay: Growth inhibition of human SF268 cells after 48 hrs by SRB assay; assay type: functional; conditions: SF-268, 48 h; in short: as §2
Malme-3M = assay: Growth inhibition of human MALME-3M cells after 48 hrs by SRB assay; assay type: functional; in short: as §2
SF-539 = assay: Growth inhibition of human SF539 cells after 48 hrs by SRB assay; assay type: functional; conditions: SF-539, 48 h; in short: as §1
RXF 393 = assay: Growth inhibition of human RXF393 cells after 48 hrs by SRB assay; assay type: functional; conditions: RXF 393, 48 h; in short: as §2
OVCAR-3 = assay: Growth inhibition of human OVCAR3 cells after 48 hrs by SRB assay; assay type: functional; conditions: OVCAR-3, 48 h; in short: as §2
KM12 = assay: Growth inhibition of human KM12 cells after 48 hrs by SRB assay; assay type: functional; conditions: KM12, 48 h; in short: as §2
786-0 = assay: Growth inhibition of human 786-0 cells after 48 hrs by SRB assay; assay type: functional; in short: as §2
MCF7 [2] = assay: Growth inhibition of human MCF7 cells after 48 hrs by SRB assay; assay type: functional; conditions: MCF7, 48 h; in short: as §2
MCF7 [3] = assay: Inhibition of microtubule organization in human MCF7 cells at 4 uM after 24 hrs by immunofluorescence analysis; assay type: cell-based
In short: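 MCF-7 cells were grown in DMEM with 10% fetal calf serum and penicillin/streptomycin at 37 °C and 5% CO2. Cells on cover slips were treated for 24 h, then fixed in 4% paraformaldehyde for 20 min. They were permeabilised with 0.2% Triton X-100, held in methanol at 4 °C overnight and blocked with 1% BSA. Staining used anti-α-tubulin (1:100, 2 h RT), FITC secondary and a DAPI/PI mount, with confocal imaging.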

THP-1 = assay: Cytotoxicity against human THP1 cells after 48 hrs assessed as inhibition of cell growth at 10 uM after 48 hrs by SRB assay relative to control; assay type: functional; conditions: for inhibition of growth at 10 µM: THP-1, 48 h, read-out: GI; in short: as §3
MCF7 [4] = assay: Cell cycle arrest in human MCF7 cells assessed as accumulation at S phase at 4 uM after 24 hrs by FACS analysis (reference value: 6.79%); assay type: functional
[5] = Inhibition of tubulin polymerization after 30 mins to 1 hr by spectrophotometry
In short: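 This was a kit-based tubulin polymerization assay. Kit tubulin in G-PEM buffer was incubated with compounds, and polymerization was followed as optical density at 340 nm for 30 min to 1 h. Inhibition was read as a decrease in OD. Nocodazole and paclitaxel were run as reference destabilizer and stabilizer.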

SK-OV-3 = assay: Growth inhibition of human SKOV3 cells after 48 hrs by SRB assay; assay type: functional; conditions: SK-OV-3, 48 h; in short: as §1
A549 = assay: Growth inhibition of human A549 cells after 48 hrs by SRB assay; assay type: functional; conditions: A549, 48 h; in short: as §2
[6] = biological target: Mitogen-activated protein kinase; ERK1/ERK2 (Homo sapiens) (UniProt P27361+P28482); assay: Inhibition of nuclear translocation of phosphorylated ERK1/2 in human MCF7 cells at 4 uM after 24 hrs by immunofluorescence assay; assay type: cell-based
Chain of Mitogen-activated protein kinase; ERK1/ERK2 (Homo sapiens) (P27361 whole entry, looked up): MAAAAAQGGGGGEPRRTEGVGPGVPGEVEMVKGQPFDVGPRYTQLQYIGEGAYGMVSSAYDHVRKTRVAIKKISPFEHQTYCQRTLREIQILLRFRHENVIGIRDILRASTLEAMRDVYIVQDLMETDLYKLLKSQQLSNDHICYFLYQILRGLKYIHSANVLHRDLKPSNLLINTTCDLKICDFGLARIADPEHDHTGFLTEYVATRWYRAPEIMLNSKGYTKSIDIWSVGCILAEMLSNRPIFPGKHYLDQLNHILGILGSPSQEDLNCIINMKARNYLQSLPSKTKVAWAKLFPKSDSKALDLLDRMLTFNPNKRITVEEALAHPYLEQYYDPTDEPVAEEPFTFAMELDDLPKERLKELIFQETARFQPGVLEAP
Chain of Mitogen-activated protein kinase; ERK1/ERK2 (Homo sapiens) (P28482 whole entry, looked up): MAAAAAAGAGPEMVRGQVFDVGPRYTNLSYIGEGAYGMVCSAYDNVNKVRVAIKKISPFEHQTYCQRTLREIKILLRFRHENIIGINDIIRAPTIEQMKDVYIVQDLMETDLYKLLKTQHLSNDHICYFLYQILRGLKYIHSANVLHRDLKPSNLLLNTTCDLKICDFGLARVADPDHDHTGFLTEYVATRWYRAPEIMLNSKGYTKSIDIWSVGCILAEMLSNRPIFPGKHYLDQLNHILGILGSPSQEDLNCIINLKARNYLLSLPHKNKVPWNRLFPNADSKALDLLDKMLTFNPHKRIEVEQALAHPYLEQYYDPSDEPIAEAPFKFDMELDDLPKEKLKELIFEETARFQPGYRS
In short: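 MCF-7 cells (DMEM, 10% fetal calf serum, 37 °C, 5% CO2) were treated on cover slips for 24 h. They were fixed in 4% paraformaldehyde, permeabilised with 0.2% Triton X-100, held in methanol at 4 °C overnight and blocked with 1% BSA for 60 min. Anti-phospho-ERK antibody (1:100, 2 h RT) was followed by FITC anti-rabbit secondary for 1 h and a DAPI/PI mount. Subcellular pERK localisation was imaged by confocal microscopy.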

SK-MEL-28 = assay: Growth inhibition of human SK-MEL-28 cells after 48 hrs by SRB assay; assay type: functional; conditions: SK-MEL-28, 48 h; in short: as §1
NCI-H322M = assay: Growth inhibition of human NCI-H322M cells after 48 hrs by SRB assay; assay type: functional; in short: as §2
SW-620 = assay: Growth inhibition of human SW620 cells after 48 hrs by SRB assay; assay type: functional; conditions: SW-620, 48 h; in short: as §1
OVCAR-5 = assay: Growth inhibition of human OVCAR5 cells after 48 hrs by SRB assay; assay type: functional; conditions: OVCAR-5, 48 h; in short: as §2

| GI50 (MDA-MB-435) [nM] | GI50 (BT-549) [nM] | GI50 (SK-MEL-5) [nM] | GI50 (SK-MEL-2) [nM] | GI50 (HCT-15) [nM] | GI50 (PC-3) [nM] | GI50 (OVCAR-3) [nM] | GI50 (MCF7 [2]) [nM] | GI50 (SK-OV-3) [nM] | GI50 (A549) [nM] | SMILES | GI50 (SR) [nM] | GI50 (NCI/ADR-RES) [nM] | inhibition of growth at 10 µM (IMR-32) [%] | inhibition of growth at 10 µM (COLO 205) [%] | GI50 (SF-268) [nM] | GI50 (Malme-3M) [nM] | GI50 (SF-539) [nM] | GI50 (RXF 393) [nM] | GI50 (KM12) [nM] | Activity (MCF7 [4]) [%] | further results |
| --- | --- | --- | --- | --- | --- | --- | --- | --- | --- | --- | --- | --- | --- | --- | --- | --- | --- | --- | --- | --- | --- |
| 19 | 410 | 36 | 180 | 48 | 180 | 43 | 51 | 340 | 340 | COc1ccc(/C=C\c2cc(OC)c(OC)c(OC)c2)cc1OCC(=O)Nc1nc2ccccc2s1 | 37 | 33 | 91 | 60 | 180 | 1990 | 45 | 50 | 58 | 27.48 | Activity (MCF7 [1]): Active; GI50 (786-0; 786-0, 48 h): 100 nM; inhibition (MCF7 [3]): Active; growth inhibition (GI) (THP-1): inactive; pIC50 [5]: 5.30; inhibition [6]: Active |
| 1 | 10000 | 3 | 3 | 3 | 1 | 1 | 5 | 63 | 15 | COc1ccc(/C=C\c2cc(OC)c(OC)c(OC)c2)cc1O [COMBRETASTATIN A4] | 3 | 1 | 89 | 63 | 6 | 19 | 2 | 2 | 5 | 14.27 | GI50 (SK-MEL-28): 7 nM; GI50 (NCI-H322M): 3 nM; GI50 (SW-620): 3 nM; GI50 (786-0; 786-0, 48 h): 100 nM; GI50 (OVCAR-5): 100 nM; inhibition of growth at 10 µM (THP-1): 87%; inhibition [5]: Active |

| SMILES | GI50 (MDA-MB-435) [nM] | GI50 (BT-549) [nM] | GI50 (SK-MEL-5) [nM] | GI50 (SK-MEL-2) [nM] | GI50 (HCT-15) [nM] | GI50 (PC-3) [nM] | GI50 (OVCAR-3) [nM] | GI50 (MCF7 [2]) [nM] | GI50 (SK-OV-3) [nM] | GI50 (A549) [nM] | GI50 (SR) [nM] | GI50 (NCI/ADR-RES) [nM] | inhibition of growth at 10 µM (IMR-32) [%] | inhibition of growth at 10 µM (COLO 205) [%] | GI50 (SF-268) [nM] | GI50 (Malme-3M) [nM] | GI50 (SF-539) [nM] | GI50 (RXF 393) [nM] | GI50 (KM12) [nM] | Activity (MCF7 [4]) [%] | further results |
| --- | --- | --- | --- | --- | --- | --- | --- | --- | --- | --- | --- | --- | --- | --- | --- | --- | --- | --- | --- | --- | --- |
| COc1ccc(/C=C\c2cc(OC)c(OC)c(OC)c2)cc1OCC(=O)Nc1nc2ccc(OC(F)(F)F)cc2s1 | 1930 | 10500 | 3260 | 3290 | 3230 | 5120 | 3370 | 2890 | 8420 | 6000 | 3550 | 2700 | 44 | 41 | 6010 |  | 2280 | 2650 | 4480 | 7.51 | GI50 (SK-MEL-28): 4570 nM; GI50 (NCI-H322M): inactive; GI50 (SW-620): 5650 nM; GI50 (786-0): inactive; GI50 (OVCAR-5): 3120 nM; inhibition of growth at 10 µM (THP-1): 66% |
